Values after ≈ are worked out from the molar mass of the structure shown. Non-standard residues stand in square brackets, D forms with d. Residues, ends and D or L forms follow the SMILES beside them. Orn = NCCC[C@H](N)C(=O)O
Tests used:
[1] = system: Candida albicans; experiment: Antifungal activity against Candida albicans 885-653 measured every 24 hrs for 14 days by conventional dilution method; assay type: functional
Method in brief: (§1)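 Dilution assay in Sabouraud dextrose broth, inoculum 2 × 10^3–4 cfu/ml. MIC is the lowest concentration with no visible growth after 14 days of incubation. Run alongside a positive growth control and standard drug controls. Tests in duplicate, repeated twice.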

[2] = system: Aspergillus niger; experiment: Antifungal activity against Aspergillus niger BKMF-1119 measured every 24 hrs for 14 days by conventional dilution method; assay type: functional; method in brief: as §1
[3] = system: Pseudomonas aeruginosa; experiment: Antibacterial activity against Pseudomonas aeruginosa 9027 measured every 24 hrs for 5 days by conventional dilution method; assay type: functional
Method in brief: (§2)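 Broth dilution in nutrient broth, inoculum 3 × 10⁵ cfu/ml. MIC is the lowest concentration showing no growth, read visually every 24 h over 5 days. Run alongside a positive growth control and standard drug controls. Tests in duplicate, repeated twice.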

[4] = system: Trichophyton mentagrophytes; experiment: Antifungal activity against Trichophyton mentagrophytes measured every 24 hrs for 14 days by conventional dilution method; assay type: functional; method in brief: as §1
[5] = system: Bacillus cereus; experiment: Antibacterial activity against Bacillus cereus 8035 measured every 24 hrs for 5 days by conventional dilution method; assay type: functional; method in brief: as §2
[6] = system: Staphylococcus aureus; experiment: Antibacterial activity against Staphylococcus aureus 209p measured every 24 hrs for 5 days by conventional dilution method; assay type: functional; method in brief: as §2
[7] = system: Escherichia coli; experiment: Antibacterial activity against Escherichia coli F-50 measured every 24 hrs for 5 days by conventional dilution method; assay type: functional; method in brief: as §2
[8] = system: Candida albicans; experiment: Fungicidal activity against Candida albicans 885-653 after 6 hrs; assay type: functional; conditions: 885-653, 6 h
Method in brief: (§3)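 Tubes of test compound (5 to 500 per ml, 1 mL in nutrient agar) with fungi were incubated at 26 °C for 6 h. Inocula were then prepared in Sabouraud dextrose broth and incubated at 26 °C. The fungicidal concentration is the one giving total cell death.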

[9] = system: Trichophyton mentagrophytes; experiment: Fungicidal activity against Trichophyton mentagrophytes after 6 hrs; assay type: functional; method in brief: as §3
[10] = Acute toxicity in ip dosed mouse; assay type: organism-based; conditions: in vivo
Method in brief: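 Mice; each compound given at 5 dose levels, 10 animals per dose (n = 50 per compound). Animals observed for 72 h; toxicity expressed as average lethal dose (LD50) calculated from mortality across dose groups.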

[11] = system: Bacillus cereus; experiment: Bactericidal activity against Bacillus cereus 8035 after 4 hrs; assay type: functional; conditions: Bacillus cereus, 8035, 4 h
Method in brief: (§4)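 Tubes contained 1 mL test compound in nutrient agar, 5 to 500 per ml. Bacteria in normal saline broth (3 × 10⁵ cfu/ml, 1 mL) were added and held 4 h, then transferred onto meal-peptone agar plates and incubated at 37 °C. MBC is the dilution giving total cell death.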

[12] = system: Escherichia coli; experiment: Bactericidal activity against Escherichia coli F-50 after 4 hrs; assay type: functional; conditions: F-50, 4 h; method in brief: as §4
[13] = system: Pseudomonas aeruginosa; experiment: Bactericidal activity against Pseudomonas aeruginosa 9027 after 4 hrs; assay type: functional; conditions: Pseudomonas aeruginosa, 9027, 4 h; method in brief: as §4
[14] = system: Staphylococcus aureus; experiment: Bactericidal activity against Staphylococcus aureus 209p after 4 hrs; assay type: functional; method in brief: as §4
[15] = system: Aspergillus niger; experiment: Fungicidal activity against Aspergillus niger BKMF-1119 after 6 hrs; assay type: functional; conditions: BKMF-1119, 6 h; method in brief: as §3

Compound | MIC [1] [µg/mL] | MIC [2] [µg/mL] | MIC [3] [µg/mL] | MIC [4] [µg/mL] | MIC [5] [µg/mL] | MIC [6] [µg/mL] | MIC [7] [µg/mL] | MFC [8] [µg/mL] | MFC [9] [µg/mL] | LD50 [10] [mg/kg] | MBC [11] [µg/mL] | MBC [12] [µg/mL] | MBC [13] [µg/mL] | MBC [14] [µg/mL] | MFC [15] [µg/mL]
O=c1[nH]c2ccccc2n2c(-c3ccc[n+](CCCCCC[n+]4cccc(-c5nc(-c6ccccc6)c6c(=O)[nH]c7ccccc7n56)c4)c3)nc(-c3ccccc3)c12.[Br-].[Br-] | > 500 | > 500 | > 500 | > 500 | > 500 | 500 | > 500 | – | – | – | – | – | – | – | –
Cc1nc(-c2ccc[n+](Cc3ccccc3)c2)n2c1c(=O)[nH]c1ccccc12.[Cl-] | > 500 | > 500 | > 500 | > 500 | > 500 | 500 | > 500 | – | – | – | – | – | – | – | –
O=c1[nH]c2ccccc2n2c(-c3ccc[n+](CCCC[n+]4cccc(-c5nc(-c6ccccc6)c6c(=O)[nH]c7ccccc7n56)c4)c3)nc(-c3ccccc3)c12.[Br-].[Br-] | 3.9 | > 500 | > 500 | 250 | > 500 | > 500 | > 500 | – | – | – | – | – | – | – | –
CCCn1c(=O)c2c(-c3ccccc3)nc(-c3ccc[n+](Cc4ccccc4)c3)n2c2ccccc21.[Cl-] | > 500 | > 500 | > 500 | > 500 | 125 | 62.5 | > 500 | – | – | – | – | – | – | – | –
Cn1c(=O)c2c(-c3ccccc3)nc(-c3ccc[n+](Cc4ccccc4)c3)n2c2ccccc21.[Cl-] | 62.5 | > 500 | > 500 | 500 | 125 | 31.3 | > 500 | – | – | – | – | – | – | – | –
Clc1ccccc1C(c1ccccc1)(c1ccccc1)n1ccnc1 [CLOTRIMAZOLE] | 0.39 (≈ 1.13 µM) | – | – | 3.13 (≈ 9.08 µM) | – | – | – | 0.39 (≈ 1.13 µM) | 3.13 (≈ 9.08 µM) | – | – | – | – | – | –
CCCCCC[n+]1cccc(-c2nc(-c3ccccc3)c3c(=O)[nH]c4ccccc4n23)c1.[Br-] | 250 | > 500 | > 500 | > 500 | 125 | 62.5 | > 500 | – | – | 75.8 | – | – | – | – | –
CCn1cc(C(=O)O)c(=O)c2cc(F)c(N3CCNCC3)cc21 [NORFLOXACIN] | – | – | 3 (≈ 9.39 µM) | – | 7.8 (≈ 24.4 µM) | 2.42 (≈ 7.58 µM) | 1.5 (≈ 4.7 µM) | – | – | – | 12.5 (≈ 39.1 µM) | 5 (≈ 15.7 µM) | 5 (≈ 15.7 µM) | 5 (≈ 15.7 µM) | –
CCCC[n+]1cccc(-c2nc(-c3ccccc3)c3c(=O)[nH]c4ccccc4n23)c1.[I-] | > 500 | > 500 | > 500 | > 500 | > 500 | 500 | > 500 | – | – | 63.2 | – | – | – | – | –
O=C(O)c1cn(C2CC2)c2cc(N3CCNCC3)c(F)cc2c1=O [CIPROFLOXACIN] | – | – | – | – | 0.25 (≈ 0.754 µM) | 0.25 (≈ 0.754 µM) | – | – | – | – | 0.25 (≈ 0.754 µM) | 0.5 (≈ 1.51 µM) | 0.5 (≈ 1.51 µM) | 0.25 (≈ 0.754 µM) | –
CCCCCCCCCCCCCCCCCCn1c(=O)c2c(-c3ccccc3)nc(-c3ccc[n+](Cc4ccccc4)c3)n2c2ccccc21.[Cl-] | > 500 | > 500 | > 500 | > 500 | > 500 | 500 | > 500 | – | – | – | – | – | – | – | –
CCCCCCn1c(=O)c2c(-c3ccccc3)nc(-c3ccc[n+](CCCCCC)c3)n2c2ccccc21.[I-] | 15.6 | > 500 | 500 | > 500 | 62.5 | 62.5 | 250 | – | – | – | – | – | – | – | –
CCCCCCn1c(=O)c2c(-c3ccccc3)nc(-c3ccc[n+](Cc4cccc(C[n+]5cccc(-c6nc(-c7ccccc7)c7c(=O)n(CCCCCC)c8ccccc8n67)c5)c4)c3)n2c2ccccc21.[Br-].[Br-] | 15.6 | > 500 | > 500 | > 500 | 62.5 | 12.5 | > 500 | – | – | – | – | – | – | – | –
CC1COc2c(N3CCN(C)CC3)c(F)cc3c(=O)c(C(=O)O)cn1c23 (stereo not given) [OFLOXACIN] | – | – | 3.1 (≈ 8.58 µM) | – | 1.5 (≈ 4.15 µM) | 0.97 (≈ 2.68 µM) | – | – | – | – | – | – | – | – | –
Cl.O=c1[nH]c2ccccc2n2c(-c3ccccn3)nc(-c3ccccc3)c12 | > 500 | > 500 | > 500 | > 500 | > 500 | > 500 | > 500 | – | – | – | – | – | – | – | –
Cl.O=c1[nH]c2ccccc2n2c(-c3cccnc3)nc(-c3ccccc3)c12 | > 500 | > 500 | > 500 | > 500 | > 500 | > 500 | > 500 | – | – | – | – | – | – | – | –
O=c1[nH]c2ccccc2n2c(-c3ccc[n+](Cc4ccccc4)c3)nc(-c3ccccc3)c12.[Cl-] | 62.5 | > 500 | > 500 | 500 | 125 | 31.3 | > 500 | – | – | 65.7 | – | – | – | – | –
O=c1c2c(-c3ccccc3)nc3n2c2ccccc2n1CCCCCCCCCCn1c(=O)c2c(-c4ccccc4)nc(n2c2ccccc21)-c1ccc[n+](c1)Cc1cccc(c1)C[n+]1cccc-3c1.[Br-].[Br-] | 250 | > 500 | > 500 | > 500 | > 500 | 125 | > 500 | – | – | – | – | – | – | – | –
CCCCCCCCCn1c(=O)c2c(-c3ccccc3)nc(-c3ccc[n+](CCCCCC)c3)n2c2ccccc21.[I-] | 25 | > 500 | > 500 | > 500 | 125 | 62.5 | > 500 | – | – | – | – | – | – | – | –
C[C@@H]1[C@H](O)[C@@H](C)/C=C/C=C/C=C/C=C/C=C/C=C/C=C/[C@H](O[C@@H]2O[C@H](C)[C@@H](O)[C@H](N)[C@@H]2O)C[C@@H]2O[C@](O)(C[C@@H](O)C[C@@H](O)[C@H](O)CC[C@@H](O)C[C@@H](O)CC(=O)O[C@H]1C)C[C@H](O)[C@H]2C(=O)O [AMPHOTERICIN B] | 0.97 (≈ 1.05 µM) | 20 (≈ 21.6 µM) | – | 3.13 (≈ 3.39 µM) | – | – | – | 50 (≈ 54.1 µM) | 250 (≈ 271 µM) | 27.7 | – | – | – | – | 250 (≈ 271 µM)
CC(C)C[C@@H]1NC(=O)[C@H](CCCN)NC(=O)[C@H](C(C)C)NC(=O)[C@@H]2CCCN2C(=O)[C@@H](Cc2ccccc2)NC(=O)[C@H](CC(C)C)NC(=O)[C@H](CCCN)NC(=O)[C@H](C(C)C)NC(=O)[C@@H]2CCCN2C(=O)[C@@H](Cc2ccccc2)NC1=O [GRAMICIDIN S] (cyclo(L[dF]PV[Orn]L[dF]PV[Orn])) | – | – | – | – | – | – | – | – | – | 26 | – | – | – | – | –
CCCCCCCCCn1c(=O)c2c(-c3ccccc3)nc(-c3ccc[n+](Cc4cccc(C[n+]5cccc(-c6nc(-c7ccccc7)c7c(=O)n(CCCCCCCCC)c8ccccc8n67)c5)c4)c3)n2c2ccccc21.[Br-].[Br-] | 7.8 | > 500 | > 500 | 500 | 15.6 | 3.9 | 500 | – | – | 108 | – | – | – | – | –

From ChEMBL document CHEMBL2407024, “Antimicrobial activity of imidazo[1,5-a]quinoxaline derivatives with pyridinium moiety” (Eur J Med Chem, 2013)
